Test results: ChEMBL document CHEMBL3091364, “Benzyloxybenzylammonium chlorides: Simple amine salts that display anticonvulsant activity” (Bioorg Med Chem, 2013)

Key:
[1] = biological target: Sodium-dependent serotonin transporter (Homo sapiens) (UniProt P31645); assay: Inhibition of SERT (unknown origin) at 10 uM relative to control
[2] = biological target: Sodium-dependent dopamine transporter (Homo sapiens) (UniProt Q01959); assay: Inhibition of DAT (unknown origin) at 10 uM relative to control
Sodium-dependent dopamine transporter (Homo sapiens), sequence (Q01959 whole entry): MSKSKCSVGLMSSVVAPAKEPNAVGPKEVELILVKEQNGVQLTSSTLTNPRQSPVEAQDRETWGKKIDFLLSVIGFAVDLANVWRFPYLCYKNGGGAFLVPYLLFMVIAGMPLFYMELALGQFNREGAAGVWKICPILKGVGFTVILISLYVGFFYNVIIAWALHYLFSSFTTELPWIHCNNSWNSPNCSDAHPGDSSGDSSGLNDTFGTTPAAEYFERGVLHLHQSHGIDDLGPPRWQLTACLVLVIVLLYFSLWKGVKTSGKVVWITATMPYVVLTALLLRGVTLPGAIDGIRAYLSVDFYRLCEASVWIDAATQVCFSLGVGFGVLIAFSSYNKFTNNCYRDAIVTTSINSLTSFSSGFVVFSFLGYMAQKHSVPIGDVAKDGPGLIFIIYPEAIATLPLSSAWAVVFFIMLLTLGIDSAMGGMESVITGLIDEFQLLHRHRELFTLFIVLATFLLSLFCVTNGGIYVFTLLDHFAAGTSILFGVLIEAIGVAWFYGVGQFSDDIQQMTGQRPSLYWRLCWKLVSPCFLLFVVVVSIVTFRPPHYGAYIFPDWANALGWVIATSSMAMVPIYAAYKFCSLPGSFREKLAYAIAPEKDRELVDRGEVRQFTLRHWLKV

[3] = biological target: Muscarinic acetylcholine receptor M3 (Homo sapiens) (UniProt P20309); assay: Inhibition of muscarinergic M3 receptor (unknown origin) at 10 uM relative to control
Muscarinic acetylcholine receptor M3 (Homo sapiens), sequence (P20309 whole entry, looked up): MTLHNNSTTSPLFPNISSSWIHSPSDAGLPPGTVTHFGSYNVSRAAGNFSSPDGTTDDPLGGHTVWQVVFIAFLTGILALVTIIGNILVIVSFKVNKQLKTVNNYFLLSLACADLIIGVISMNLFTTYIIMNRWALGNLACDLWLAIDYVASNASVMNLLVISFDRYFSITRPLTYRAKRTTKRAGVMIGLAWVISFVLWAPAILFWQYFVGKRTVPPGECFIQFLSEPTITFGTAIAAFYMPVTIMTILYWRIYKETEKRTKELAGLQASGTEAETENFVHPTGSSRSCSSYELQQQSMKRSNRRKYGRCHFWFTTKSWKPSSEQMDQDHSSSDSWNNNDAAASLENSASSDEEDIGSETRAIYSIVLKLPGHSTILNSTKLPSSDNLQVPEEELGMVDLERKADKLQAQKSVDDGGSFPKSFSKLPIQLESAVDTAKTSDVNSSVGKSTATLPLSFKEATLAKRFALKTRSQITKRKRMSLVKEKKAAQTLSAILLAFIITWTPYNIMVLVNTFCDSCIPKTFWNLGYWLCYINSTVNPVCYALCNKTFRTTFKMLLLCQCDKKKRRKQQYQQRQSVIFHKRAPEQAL

[4] = biological target: Sigma non-opioid intracellular receptor 1 (Homo sapiens) (UniProt Q99720); assay: Inhibition of sigma-1 receptor (unknown origin) at 10 uM relative to control
Sigma non-opioid intracellular receptor 1 (Homo sapiens), sequence (Q99720 whole entry): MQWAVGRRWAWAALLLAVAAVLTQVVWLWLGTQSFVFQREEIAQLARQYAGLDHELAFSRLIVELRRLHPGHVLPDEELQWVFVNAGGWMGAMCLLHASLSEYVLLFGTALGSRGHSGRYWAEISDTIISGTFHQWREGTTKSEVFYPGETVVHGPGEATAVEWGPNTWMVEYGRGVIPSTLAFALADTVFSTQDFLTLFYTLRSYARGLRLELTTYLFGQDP

[5] = biological target: Delta-type opioid receptor (Homo sapiens) (UniProt P41143); assay: Inhibition of delta opioid receptor (unknown origin) at 10 uM relative to control
Delta-type opioid receptor (Homo sapiens), sequence (P41143 whole entry): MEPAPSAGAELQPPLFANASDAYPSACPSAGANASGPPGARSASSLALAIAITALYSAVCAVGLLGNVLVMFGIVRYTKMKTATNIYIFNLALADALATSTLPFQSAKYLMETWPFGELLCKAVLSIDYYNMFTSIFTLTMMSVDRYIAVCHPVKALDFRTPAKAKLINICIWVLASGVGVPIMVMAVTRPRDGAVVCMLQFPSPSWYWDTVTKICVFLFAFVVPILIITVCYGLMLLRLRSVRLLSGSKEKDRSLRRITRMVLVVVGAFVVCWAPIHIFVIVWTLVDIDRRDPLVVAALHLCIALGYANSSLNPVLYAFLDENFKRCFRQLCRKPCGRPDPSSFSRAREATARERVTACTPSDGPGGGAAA

[6] = biological target: D(1A) dopamine receptor (Homo sapiens) (UniProt P21728); assay: Inhibition of dopaminergic D1 receptor (unknown origin) at 10 uM relative to control
D(1A) dopamine receptor (Homo sapiens), sequence (P21728 whole entry): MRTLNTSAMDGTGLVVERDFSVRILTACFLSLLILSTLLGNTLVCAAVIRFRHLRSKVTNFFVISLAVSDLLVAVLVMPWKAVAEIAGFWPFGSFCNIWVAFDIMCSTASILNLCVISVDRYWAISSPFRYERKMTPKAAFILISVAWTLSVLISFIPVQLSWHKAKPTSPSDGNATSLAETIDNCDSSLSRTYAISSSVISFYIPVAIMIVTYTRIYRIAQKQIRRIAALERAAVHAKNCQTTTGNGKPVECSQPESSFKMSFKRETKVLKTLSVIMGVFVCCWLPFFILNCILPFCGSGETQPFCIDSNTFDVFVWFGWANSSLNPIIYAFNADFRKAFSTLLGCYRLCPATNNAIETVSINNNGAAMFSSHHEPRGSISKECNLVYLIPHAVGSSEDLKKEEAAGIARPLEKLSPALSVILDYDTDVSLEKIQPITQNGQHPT

[7] = biological target: Translocator protein (Homo sapiens) (UniProt P30536); assay: Inhibition of PBR (unknown origin) at 10 uM relative to control
Translocator protein (Homo sapiens), sequence (P30536 whole entry): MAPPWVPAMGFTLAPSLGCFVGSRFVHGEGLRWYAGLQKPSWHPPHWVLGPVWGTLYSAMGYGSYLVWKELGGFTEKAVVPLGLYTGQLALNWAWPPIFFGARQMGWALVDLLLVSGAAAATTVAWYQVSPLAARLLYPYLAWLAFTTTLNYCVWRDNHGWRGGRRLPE

[8] = biological target: Beta-3 adrenergic receptor (Homo sapiens) (UniProt P13945); assay: Inhibition of adrenergic beta-3 receptor (unknown origin) at 10 uM relative to control
Beta-3 adrenergic receptor (Homo sapiens), sequence (P13945 whole entry, looked up): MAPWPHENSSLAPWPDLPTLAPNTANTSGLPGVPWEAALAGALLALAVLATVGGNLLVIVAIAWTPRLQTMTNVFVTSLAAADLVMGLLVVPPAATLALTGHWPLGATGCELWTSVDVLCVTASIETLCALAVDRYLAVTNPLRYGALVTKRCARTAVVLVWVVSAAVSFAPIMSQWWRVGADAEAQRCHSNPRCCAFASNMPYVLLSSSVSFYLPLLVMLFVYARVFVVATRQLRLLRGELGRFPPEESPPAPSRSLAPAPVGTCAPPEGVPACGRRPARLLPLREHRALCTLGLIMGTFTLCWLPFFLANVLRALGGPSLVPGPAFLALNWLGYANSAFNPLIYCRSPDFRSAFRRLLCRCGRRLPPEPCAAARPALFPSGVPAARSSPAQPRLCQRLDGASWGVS

Rattus norvegicus [9] = species: Rattus norvegicus; assay: Inhibition of BZP receptor in rat brain at 10 uM relative to control; type: tissue-based
[10] = biological target: T1, Alpha-2C adrenergic receptor (Homo sapiens) (UniProt P18825); assay: Inhibition of adrenergic alpha-2C receptor (unknown origin) at 10 uM relative to control
T1 sequence (whole entry): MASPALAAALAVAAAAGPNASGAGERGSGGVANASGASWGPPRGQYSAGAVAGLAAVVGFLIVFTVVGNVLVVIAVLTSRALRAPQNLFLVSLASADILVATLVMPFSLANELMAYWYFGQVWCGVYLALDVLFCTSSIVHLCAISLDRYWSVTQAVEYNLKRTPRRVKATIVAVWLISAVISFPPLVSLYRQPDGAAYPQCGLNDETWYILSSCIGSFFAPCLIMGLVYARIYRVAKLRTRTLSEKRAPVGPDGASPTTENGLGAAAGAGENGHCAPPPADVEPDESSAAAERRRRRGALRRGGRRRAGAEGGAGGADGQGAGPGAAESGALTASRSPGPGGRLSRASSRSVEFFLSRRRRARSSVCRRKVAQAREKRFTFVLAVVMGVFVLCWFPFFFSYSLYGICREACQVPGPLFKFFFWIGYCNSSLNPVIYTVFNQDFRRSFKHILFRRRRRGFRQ

[11] = biological target: T2, Alpha-1A adrenergic receptor (Homo sapiens) (UniProt P35348); assay: Inhibition of adrenergic alpha-1A receptor (unknown origin) at 10 uM relative to control
T2 sequence (whole entry): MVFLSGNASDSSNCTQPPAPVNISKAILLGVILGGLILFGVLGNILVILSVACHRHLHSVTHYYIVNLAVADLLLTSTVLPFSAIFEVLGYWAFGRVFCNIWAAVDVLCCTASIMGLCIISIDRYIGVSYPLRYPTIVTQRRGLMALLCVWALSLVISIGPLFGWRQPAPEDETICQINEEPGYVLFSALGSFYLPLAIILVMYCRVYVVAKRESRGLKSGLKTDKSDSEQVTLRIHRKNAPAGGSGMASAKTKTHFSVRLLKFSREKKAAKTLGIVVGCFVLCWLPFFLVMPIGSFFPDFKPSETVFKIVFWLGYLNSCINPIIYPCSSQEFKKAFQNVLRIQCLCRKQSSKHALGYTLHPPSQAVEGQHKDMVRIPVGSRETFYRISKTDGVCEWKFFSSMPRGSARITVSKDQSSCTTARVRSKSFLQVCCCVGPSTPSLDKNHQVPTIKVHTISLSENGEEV

[12] = biological target: 5-hydroxytryptamine receptor 6 (Homo sapiens) (UniProt P50406); assay: Inhibition of 5-HT6 receptor (unknown origin) at 10 uM relative to control
5-hydroxytryptamine receptor 6 (Homo sapiens), sequence (P50406 whole entry): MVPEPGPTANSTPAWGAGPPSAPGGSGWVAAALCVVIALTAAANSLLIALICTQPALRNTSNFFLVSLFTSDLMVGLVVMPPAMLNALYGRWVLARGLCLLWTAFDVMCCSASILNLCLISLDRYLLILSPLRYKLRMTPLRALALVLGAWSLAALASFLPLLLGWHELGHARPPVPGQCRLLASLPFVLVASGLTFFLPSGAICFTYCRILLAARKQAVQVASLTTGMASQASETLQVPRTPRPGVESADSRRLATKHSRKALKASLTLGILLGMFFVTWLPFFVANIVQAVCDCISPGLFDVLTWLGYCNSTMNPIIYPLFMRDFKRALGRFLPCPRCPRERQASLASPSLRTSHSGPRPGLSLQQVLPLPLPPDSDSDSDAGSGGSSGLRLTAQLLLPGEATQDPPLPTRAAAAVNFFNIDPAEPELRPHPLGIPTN

[13] = biological target: 5-hydroxytryptamine receptor 5A (Homo sapiens) (UniProt P47898); assay: Inhibition of 5-HT5A receptor (unknown origin) at 10 uM relative to control
5-hydroxytryptamine receptor 5A (Homo sapiens), sequence (P47898 whole entry): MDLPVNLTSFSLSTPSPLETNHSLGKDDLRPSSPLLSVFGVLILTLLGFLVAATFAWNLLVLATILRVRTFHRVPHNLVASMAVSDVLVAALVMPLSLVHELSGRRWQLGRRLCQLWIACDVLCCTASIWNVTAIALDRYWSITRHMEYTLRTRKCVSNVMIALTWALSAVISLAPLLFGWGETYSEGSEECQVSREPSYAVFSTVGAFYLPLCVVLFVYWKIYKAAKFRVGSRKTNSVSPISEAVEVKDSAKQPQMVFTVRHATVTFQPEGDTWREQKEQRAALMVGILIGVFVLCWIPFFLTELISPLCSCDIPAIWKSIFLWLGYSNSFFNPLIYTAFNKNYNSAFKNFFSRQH

[14] = biological target: 5-hydroxytryptamine receptor 2B (Homo sapiens) (UniProt P41595); assay: Inhibition of 5-HT2B receptor (unknown origin) at 10 uM relative to control
5-hydroxytryptamine receptor 2B (Homo sapiens), sequence (P41595 whole entry): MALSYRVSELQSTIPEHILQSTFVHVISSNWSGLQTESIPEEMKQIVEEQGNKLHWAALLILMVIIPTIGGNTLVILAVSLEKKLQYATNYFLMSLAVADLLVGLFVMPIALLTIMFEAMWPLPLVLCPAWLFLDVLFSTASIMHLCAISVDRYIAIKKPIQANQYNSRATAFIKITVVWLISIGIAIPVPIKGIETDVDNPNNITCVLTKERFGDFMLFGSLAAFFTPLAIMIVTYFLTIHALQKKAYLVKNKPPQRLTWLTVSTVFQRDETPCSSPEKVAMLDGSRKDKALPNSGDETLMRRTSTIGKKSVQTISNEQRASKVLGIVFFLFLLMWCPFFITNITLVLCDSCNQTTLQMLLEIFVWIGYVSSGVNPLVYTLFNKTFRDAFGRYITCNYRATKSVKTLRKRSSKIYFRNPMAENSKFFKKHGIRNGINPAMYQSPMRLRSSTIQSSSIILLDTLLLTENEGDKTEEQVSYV

[15] = biological target: 5-hydroxytryptamine receptor 1D (Homo sapiens) (UniProt P28221); assay: Inhibition of 5-HT1D receptor (unknown origin) at 10 uM relative to control
5-hydroxytryptamine receptor 1D (Homo sapiens), sequence (P28221 whole entry): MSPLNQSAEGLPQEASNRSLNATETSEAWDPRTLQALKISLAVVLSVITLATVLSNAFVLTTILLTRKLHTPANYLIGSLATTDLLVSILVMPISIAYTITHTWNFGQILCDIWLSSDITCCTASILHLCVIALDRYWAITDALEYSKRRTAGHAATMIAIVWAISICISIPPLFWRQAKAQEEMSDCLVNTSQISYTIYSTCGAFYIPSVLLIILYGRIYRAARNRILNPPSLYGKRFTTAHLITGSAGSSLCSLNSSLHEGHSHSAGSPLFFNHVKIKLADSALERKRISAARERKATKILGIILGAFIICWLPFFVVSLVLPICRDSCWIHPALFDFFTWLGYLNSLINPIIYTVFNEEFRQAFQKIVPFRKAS

[16] = biological target: T3, 5-hydroxytryptamine receptor 1A (Homo sapiens) (UniProt P08908); assay: Inhibition of 5-HT1A receptor (unknown origin) at 10 uM relative to control
T3 sequence (whole entry): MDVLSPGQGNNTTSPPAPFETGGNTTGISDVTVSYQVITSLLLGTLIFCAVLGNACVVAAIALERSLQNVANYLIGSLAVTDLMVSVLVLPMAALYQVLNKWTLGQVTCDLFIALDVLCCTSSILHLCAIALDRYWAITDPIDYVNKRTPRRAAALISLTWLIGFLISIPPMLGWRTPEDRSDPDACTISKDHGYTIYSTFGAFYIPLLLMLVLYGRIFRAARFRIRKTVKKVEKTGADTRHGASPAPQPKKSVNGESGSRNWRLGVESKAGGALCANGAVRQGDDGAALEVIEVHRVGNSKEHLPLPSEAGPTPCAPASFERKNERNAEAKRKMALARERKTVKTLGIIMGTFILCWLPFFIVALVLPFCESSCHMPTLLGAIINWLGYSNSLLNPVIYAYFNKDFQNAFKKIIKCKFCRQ

Rattus norvegicus [17] = assay: Anticonvulsant activity in po dosed albino Sprague-Dawley rat assessed as protection against maximal electroshock-induced seizures measured at 0.25 to 4 hrs; type: functional
Summary of the method: (§1)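 Screened under the NINDS ASP in male albino Carworth Farms No. 1 mice (ip) or male albino Sprague-Dawley rats (ip or po), using MES, 6 Hz (32 mA) and subcutaneous pentylenetetrazol seizure tests. Initial qualitative tests used preset doses (e.g., 30, 50, 100 mg/kg). ED50 values with 95% confidence intervals came from dose–response data collected at the time of peak effect.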

[18] = Toxicity in ip dosed albino Sprague-Dawley rat assessed as behavioral changes measured at 0.25 to 4 hrs; type: organism-based; conditions: in vivo
Summary of the method: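 Male albino Sprague-Dawley rats given compound intraperitoneally or orally (NINDS ASP); neurological impairment judged from behavioral toxicity effects. Preset screening doses (e.g., 30 mg/kg); for adequately active compounds, TD50 (mg/kg, 95% confidence intervals) derived from dose–effect data at time of peak effect.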

[19] = biological target: 5-hydroxytryptamine receptor 1B (Homo sapiens) (UniProt P28222); assay: Inhibition of 5-HT1B receptor (unknown origin) at 10 uM relative to control
5-hydroxytryptamine receptor 1B (Homo sapiens), sequence (P28222 whole entry): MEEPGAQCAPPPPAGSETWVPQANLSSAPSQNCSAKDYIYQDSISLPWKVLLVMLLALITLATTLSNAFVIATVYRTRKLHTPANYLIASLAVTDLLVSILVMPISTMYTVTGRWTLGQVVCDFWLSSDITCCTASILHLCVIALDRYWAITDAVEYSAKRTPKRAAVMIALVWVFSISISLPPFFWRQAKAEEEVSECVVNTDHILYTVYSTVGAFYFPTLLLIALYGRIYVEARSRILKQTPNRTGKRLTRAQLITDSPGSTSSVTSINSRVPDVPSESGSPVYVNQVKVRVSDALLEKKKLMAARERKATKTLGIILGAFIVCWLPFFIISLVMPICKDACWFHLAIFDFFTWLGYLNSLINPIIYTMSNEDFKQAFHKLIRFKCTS

Mus musculus = assay: Anticonvulsant activity in ip dosed albino CF-1 mouse assessed as protection against maximal electroshock-induced seizures measured at 0.5 hrs; type: functional; conditions: albino CF-1, ip; summary of the method: as §1

Cl.NCc1ccc(OCc2ccccc2)cc1
inhibition [1]: 49.1% | inhibition [2]: 72.2% | inhibition [3]: 1% | inhibition [4]: 97.7% | inhibition [5]: 22% | inhibition [6]: -6% | inhibition [7]: 11.8% | inhibition [8]: 11.3% | inhibition (Rattus norvegicus [9]): 12.7% | inhibition [10]: 47.6% | inhibition [11]: 12.8% | inhibition [12]: 26.9% | inhibition [13]: 1.2% | inhibition [14]: 55.7% | inhibition [15]: -3.3% | inhibition [16]: 16% | ED50 (Rattus norvegicus [17]): > 30 mg/kg | TD50 [18]: > 50 mg/kg

Cl.NCc1ccc(OCc2ccc(F)cc2)cc1
inhibition [1]: 71.3% | inhibition [2]: 48.2% | inhibition [3]: 7% | inhibition [4]: 92.7% | inhibition [5]: 17% | inhibition [6]: -1.9% | inhibition [7]: -2.3% | inhibition [8]: 5% | inhibition (Rattus norvegicus [9]): 8.9% | inhibition [10]: 40.2% | inhibition [11]: -7.5% | inhibition [12]: 18.1% | inhibition [13]: 8.5% | inhibition [14]: 46.5% | inhibition [15]: 12.7% | inhibition [19]: -2.5% | inhibition [16]: 36% | ED50 (Rattus norvegicus [17]): > 30 mg/kg | TD50 [18]: > 30 mg/kg

Cl.NCc1ccc(OCc2cccc(F)c2)cc1
inhibition [1]: 83.4% | inhibition [2]: 76.8% | inhibition [3]: -2.1% | inhibition [4]: 102% | inhibition [5]: 18% | inhibition [6]: -1.1% | inhibition [7]: 15.2% | inhibition [8]: 9.3% | inhibition (Rattus norvegicus [9]): 25.8% | inhibition [12]: 44.8% | inhibition [14]: 87.3% | inhibition [16]: 50.1% | ED50 (Rattus norvegicus [17]): > 30 mg/kg | TD50 [18]: > 30 mg/kg

Cl.NCc1ccc(OCc2ccccc2OC(F)(F)F)cc1
inhibition [1]: 31.4% | inhibition [2]: 50.7% | inhibition [3]: 19.5% | inhibition [4]: 92.9% | inhibition [5]: 23% | inhibition [6]: -2.5% | inhibition [7]: 4.7% | inhibition [8]: 26.8% | inhibition (Rattus norvegicus [9]): 5.9% | inhibition [10]: 40.2% | inhibition [11]: -9.7% | inhibition [12]: 22% | inhibition [13]: -0.1% | inhibition [14]: 49% | inhibition [15]: 0.5% | inhibition [19]: -8.8% | inhibition [16]: 10.1%

Cl.NCc1ccc(OCc2cccc(Cl)c2)cc1
inhibition [1]: 76.5% | inhibition [2]: 84.1% | inhibition [3]: 11.9% | inhibition [4]: 89.4% | inhibition [5]: 17% | inhibition [6]: 2.9% | inhibition [7]: 50% | inhibition [8]: 16.9% | inhibition (Rattus norvegicus [9]): -4.4% | inhibition [10]: 81.1% | inhibition [12]: 52.4% | inhibition [13]: 44.9% | inhibition [14]: 39.8% | inhibition [15]: -0.7% | inhibition [16]: 7.5% | ED50 (Rattus norvegicus [17]): > 30 mg/kg | TD50 [18]: > 30 mg/kg

Cl.NCc1ccc(OCc2ccccc2F)cc1
inhibition [1]: 34.4% | inhibition [2]: 61.7% | inhibition [3]: 12.7% | inhibition [4]: 102% | inhibition [5]: 17% | inhibition [6]: -0.2% | inhibition [7]: 26.8% | inhibition [8]: 10.2% | inhibition (Rattus norvegicus [9]): -1.5% | inhibition [10]: 33% | inhibition [12]: 21.3% | inhibition [13]: -5.2% | inhibition [14]: 82.4% | inhibition [19]: -7.7% | inhibition [16]: 32.3% | ED50 (Rattus norvegicus [17]): > 30 mg/kg | TD50 [18]: > 50 mg/kg | ED50 (Mus musculus): 30 mg/kg

Cl.NCc1ccc(OCc2cccc(OC(F)(F)F)c2)cc1
inhibition [1]: 55.7% | inhibition [2]: 45.5% | inhibition [3]: -3.5% | inhibition [4]: 96.9% | inhibition [5]: 0.9% | inhibition [6]: -3.3% | inhibition [7]: 3.6% | inhibition [8]: 13.6% | inhibition (Rattus norvegicus [9]): 19.8% | inhibition [10]: 46.6% | inhibition [12]: 34.3% | inhibition [13]: 0.2% | inhibition [14]: 51.4% | inhibition [15]: 12.3% | inhibition [16]: 50% | ED50 (Rattus norvegicus [17]): > 30 mg/kg | TD50 [18]: > 30 mg/kg | ED50 (Mus musculus): 28 mg/kg

Cl.NCc1ccc(OCc2ccc(OC(F)(F)F)cc2)cc1
inhibition [1]: 10.6% | inhibition [2]: 70.5% | inhibition [3]: -6.5% | inhibition [4]: 91.1% | inhibition [5]: 21% | inhibition [6]: -9.4% | inhibition [7]: 5.6% | inhibition [8]: 17.5% | inhibition (Rattus norvegicus [9]): 0.3% | inhibition [10]: 42.2% | inhibition [12]: 8.9% | inhibition [13]: -1.8% | inhibition [14]: 34.4% | inhibition [15]: 4.9% | inhibition [16]: 22.3% | ED50 (Rattus norvegicus [17]): > 30 mg/kg | TD50 [18]: > 50 mg/kg | ED50 (Mus musculus): < 100 mg/kg

Cl.NCc1ccc(OCc2ccc(Cl)cc2)cc1
inhibition [1]: 53.8% | inhibition [2]: 75.7% | inhibition [3]: 13.7% | inhibition [4]: 90.6% | inhibition [5]: 13% | inhibition [6]: 7.6% | inhibition [7]: 12% | inhibition [8]: -3.4% | inhibition (Rattus norvegicus [9]): 6.5% | inhibition [10]: 52.1% | inhibition [11]: -9.4% | inhibition [12]: 50.5% | inhibition [13]: 36.6% | inhibition [14]: 40.6% | inhibition [15]: 1.6% | inhibition [19]: -6.7% | inhibition [16]: 3.7% | ED50 (Rattus norvegicus [17]): > 30 mg/kg | TD50 [18]: > 30 mg/kg
